From PubChem BioAssay
Hsp70 act – switches on Hsp70 transcription; HeLa Hsp70 promoter luciferase reporter, luminescence; scaled: vehicle 0, proteasome-inhibitor control 100%; activation, % at 10 µM; 200,000 tested, 0.04% active; AID 1203;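 active = activation above the mean across all tested compounds plus 3 SD, cutoff set per campaign, cut at about 5.5% in these data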
MT stabilize HCS – microtubule stabilization, imaging screen; HeLa tubulin immunostaining HCS, 24 h; share of cells brighter than vehicle mean+2SD; % tubulin-high responders, % at 10 µM; 200,000 tested, 0.83% active;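 active = plate Z-score above 3 for both tubulin-high and condensed-nucleus cell shares, with cell loss under 80%, at 10 µM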;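 also: anti alpha tubulin signal scored within the nucleus-defined area of each cell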
TLR9-MyD88 inh – blocks human TLR9 binding to MyD88. CHO BLA complementation TLR9-MyD88, CCF4 FRET ratio. Q9NR96+Q99836. 340,000 tested, 0.21% active. inhibition, % at 4.98 µM;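 active = inhibition above the mean over all tested compounds plus 3 SD, cut at about 21% in these data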
NOD2 RIPK2 PPI – inhibitors of human NOD2-RIPK2 interaction. O43353. CHO BLA complementation NOD2-RIPK2, CCF4 ratio. inhibition, % at 4.98 µM. 360,000 tested, 0.38% active; in the data active = inhibition above about 21%
Target sequence (O43353 whole entry, looked up): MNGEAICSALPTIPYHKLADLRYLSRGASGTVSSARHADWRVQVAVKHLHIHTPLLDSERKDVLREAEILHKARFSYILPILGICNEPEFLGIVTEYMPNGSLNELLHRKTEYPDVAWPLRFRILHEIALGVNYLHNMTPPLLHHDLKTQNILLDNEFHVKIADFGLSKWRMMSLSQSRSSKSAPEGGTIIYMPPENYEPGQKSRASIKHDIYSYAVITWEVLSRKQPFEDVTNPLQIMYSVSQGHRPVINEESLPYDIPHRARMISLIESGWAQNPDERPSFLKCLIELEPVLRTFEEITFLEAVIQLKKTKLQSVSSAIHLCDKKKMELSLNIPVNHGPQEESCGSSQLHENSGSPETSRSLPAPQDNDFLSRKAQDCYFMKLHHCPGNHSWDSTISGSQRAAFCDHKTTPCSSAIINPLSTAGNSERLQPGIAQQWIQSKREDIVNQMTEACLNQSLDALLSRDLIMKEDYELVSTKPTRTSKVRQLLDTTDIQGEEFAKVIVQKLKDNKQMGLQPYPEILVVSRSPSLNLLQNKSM
TLR4 MyD88 comp – blocks binding of human TLR4 to MyD88; HeLa CL3-4 TLR4/MyD88 BLA complementation, FRET ratio; inhibition, % at 8.4 µM; 200,000 tested, 0.18% active; in the data active = inhibition above about 25%
bCat nuc transl – alters nuclear translocation of beta-catenin in HeLa cells. 190,000 tested, 0.3% active. immunofluorescence imaging. AID 1665. nuclear translocation activity, % at 5 µM;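 active = nuclear translocation activity above 50% at 5 µM, with a well cell count of 50 or more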;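 also: per-cell ratio of nuclear to cytoplasmic median beta-catenin stain intensity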
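Assay system: human HeLa cells, native beta-catenin; doses: 5 µM primary, 0.02–20 µM confirmation; incubation: compound treatment 24 h, 37°C, 5% CO2; technique: fluorescence imaging of beta-catenin antibody stain plus DAPI; measure: % activation, nuclear-to-cytoplasmic median beta-catenin signal ratio per cell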
Each line names hits and unclear results; the compound was inactive in the other large screens; ! = repeats disagree. The list is not random: actives were taken first. Their share in the collection is about 1%.

O=C(N/N=C/c1ccccc1)c1n[nH]c2c1CCCC2	none
COc1ccc(CCNC(=O)c2cc(-c3ccncc3)nc3ccc(S(=O)(=O)N4CCOCC4)cc23)cc1OC	none (no result: Hsp70 act, MT stabilize HCS, TLR4 MyD88 comp, bCat nuc transl)
N#CC1=C(N)OC2=C(CCc3ccccc32)C1c1ccccc1Cl (stereo unspecified)	MT stabilize HCS 18
COC(=O)c1cc(C(=O)N2CCN(c3cccc(Cl)c3)CC2)cc([N+](=O)[O-])c1	bCat nuc transl 100
CN(C)N1C(N)=C(C#N)C(c2cccc3ccccc23)C2=C1CC(c1ccccc1)CC2=O (stereo unspecified)	MT stabilize HCS 12
COc1ccc(OCC(O)Cn2c(=N)n(Cc3ccccc3)c3ccccc32)cc1 (stereo unspecified)	none
CC1=C(C(=O)c2ccccc2)C(c2ccc(OC(F)F)cc2)NC(=S)N1 (stereo unspecified)	MT stabilize HCS 22
N=C1C(c2nc3ccccc3s2)=C(O)CN1c1ccccc1	MT stabilize HCS 28
COc1cc(C2=NOC(C(=O)NCc3cccs3)C2)cc(OC)c1OC (stereo unspecified)	none (no result: bCat nuc transl)
CC(=O)c1cc(-c2ccc(F)cc2)n(CCC(=O)Nc2cccc(C)n2)c1C	none
CCOC(=O)c1oc2ccc(S(=O)(=O)n3nc(-c4ccc(Cl)cc4)cc3N)cc2c1C	MT stabilize HCS 17
O=[N+]([O-])c1ccc(N=Nc2ccc(O)cc2O)cc1	MT stabilize HCS 22 (no result: bCat nuc transl)
Cc1ccccc1NC(=O)CSC1=C(C#N)C(c2ccsc2)CC(=O)N1 (stereo unspecified)	MT stabilize HCS 26
Cc1ccc(C2=CC(c3ccccc3)n3ncnc3N2)c(C)c1 (stereo unspecified)	none (no result: Hsp70 act, MT stabilize HCS, TLR4 MyD88 comp, bCat nuc transl)
Cc1cc(N2CCCCC2)nc(NCc2ccccc2)n1	MT stabilize HCS 17
Cc1nc2ccc(NS(=O)(=O)c3c(C)c(C)cc(C)c3C)cc2s1	MT stabilize HCS 44
Cc1nc(NC(=O)c2ccc(Cl)cc2)sc1-c1csc(Nc2cccc(F)c2)n1	MT stabilize HCS 40 (no result: TLR9-MyD88 inh, NOD2 RIPK2 PPI)
COC(=O)/C=C/c1ccccc1S(=O)(=O)N(Cc1ccccc1)Cc1ccco1	bCat nuc transl 74 (no result: Hsp70 act, MT stabilize HCS, TLR4 MyD88 comp)
Cc1ccc(C2c3c(-c4ccccc4O)n[nH]c3C(=O)N2Cc2ccncc2)cc1 (stereo unspecified)	MT stabilize HCS 27
O=S(=O)(NC1=NCCCCC1)c1ccccc1Cl	none (no result: Hsp70 act, MT stabilize HCS, TLR4 MyD88 comp)
O=C1NC[C@@H](c2ccccc2)OC(=O)[C@@H](Cc2ccc(F)cc2)CC/C=C/C[C@@H]1CC(=O)N(CCO)Cc1ccccc1	none (no result: Hsp70 act, MT stabilize HCS, TLR4 MyD88 comp, bCat nuc transl)
Cc1ccc(Cl)cc1N1CCN(C(=O)Cc2csc(Nc3nc(=S)[nH]c4ccccc34)n2)CC1	MT stabilize HCS 9.5
CC1=C(C(=O)OCc2ccc3c(c2)OCO3)C(c2ccc(F)cc2)NC(=O)N1 (stereo unspecified)	MT stabilize HCS 15
O=C(CCn1cnc(-c2ccccc2)c1-c1ccccc1)N/N=C/c1ccccc1O	none
O=c1[nH]c(CSc2ncnc3sc(-c4ccccc4)cc23)nc2ccccc12	none (no result: Hsp70 act, MT stabilize HCS, TLR4 MyD88 comp)
CCCc1nn(-c2cc(Cl)ccc2OC)c2c1C(=O)CC(C)(C)C2	MT stabilize HCS 12 (no result: bCat nuc transl)
Cc1ccc(N2CCN(C(=O)c3cccc([N+](=O)[O-])c3)CC2)cc1Cl	none
CC[C@@]1(O)C(=O)OCc2c1cc1n(c2=O)Cc2cc3c(N)cccc3nc2-1	none (no result: Hsp70 act, MT stabilize HCS, TLR4 MyD88 comp)
Cc1[nH][nH]c(=O)c1C(c1c(C)[nH][nH]c1=O)c1cn(Cc2ccc(Cl)c(Cl)c2)c2ccccc12	bCat nuc transl 99
CC(C)(C)c1ccc(S(=O)(=O)N2CCN(C(=O)C3=COCCO3)CC2)cc1	none (no result: Hsp70 act, MT stabilize HCS, TLR4 MyD88 comp, bCat nuc transl)
COc1cccc(-c2cc(=O)c3cc(NC(C)=O)ccc3[nH]2)c1	MT stabilize HCS 30 (no result: bCat nuc transl)
CCCn1c(NCc2ccccc2NS(=O)(=O)c2ccc(C)cc2)nc2ccccc21	MT stabilize HCS 21
O=[N+]([O-])c1cccc(N=Nc2ccc(O)cc2O)c1	none (no result: Hsp70 act, MT stabilize HCS, TLR4 MyD88 comp, bCat nuc transl)
COc1ccc(NC(=O)/C(Cl)=C(/Cl)S(=O)(=O)Cc2ccc(C)cc2)cn1	TLR9-MyD88 inh 27, NOD2 RIPK2 PPI 75 (no result: bCat nuc transl)
CCOc1ccccc1NC(=O)CC1Nc2cc(C)c(C)cc2NC1=O (stereo unspecified)	MT stabilize HCS 23 (no result: bCat nuc transl)
CCN(CC)C(=O)[C@H]1CC(CC(=O)NCCCOC)C(=O)N2CCc3c([nH]c4ccccc34)[C@]12C (stereo partly specified)	none (no result: Hsp70 act, MT stabilize HCS, TLR4 MyD88 comp, bCat nuc transl)
NC(=O)c1ccc2c(=O)n3c(-c4cc(Cl)c(N)c(Cl)c4)csc3nc2c1	bCat nuc transl 66 (no result: Hsp70 act, MT stabilize HCS, TLR4 MyD88 comp)
CCC(=O)Nc1ccc(NC(=O)CSc2nc3cc4c(cc3cc2C)CCC4)cc1	none
CN(C)CCC(O)(c1ccccc1)c1ccccc1Cl (stereo unspecified)	none (no result: Hsp70 act, MT stabilize HCS, TLR4 MyD88 comp, bCat nuc transl)
O=C(Nc1ccccc1Br)c1ccccc1-c1ccccc1	MT stabilize HCS 15, bCat nuc transl 58
N=c1n(Cc2ccc(Cl)cc2)c2ccccc2n1CC(O)COc1ccccc1 (stereo unspecified)	MT stabilize HCS 21
CCCC1=Nc2cc(C(=O)NCCCOC(C)C)ccc2Sc2ccccc21	MT stabilize HCS 22, bCat nuc transl 72
O=C(O)c1ccc(N/N=C/c2ccc(-c3ccccc3Cl)o2)cc1	none (no result: Hsp70 act, MT stabilize HCS, TLR4 MyD88 comp)
COc1ccc(C2=NOC(C(=O)NCc3ccco3)C2)cc1 (stereo unspecified)	MT stabilize HCS 38
COC(=O)C1=C(Nc2ccc(C)cc2)C=C(C)C(C(=O)OC)C1c1ccc(OC)cc1 (stereo unspecified)	MT stabilize HCS 31, bCat nuc transl 72
CCN1/C(=C/c2ccc3cc(C)ccc3[n+]2CC)Sc2ccccc21	MT stabilize HCS 68
O=c1cc(N2CCN(c3ccc(F)cc3)CC2)[nH]c(=O)n1C1CCCCC1	MT stabilize HCS 27
O=c1cc(N2CCC3(CC2)OCCO3)[nH]c(=O)n1C1CCCCC1	none
CC1=C(C(=O)OCc2ccc3c(c2)OCO3)C(c2ccc(Cl)cc2)NC(=O)N1 (stereo unspecified)	MT stabilize HCS 16
Cn1cc(Cc2ccc(C(=O)N3CCCCC3)cn2)c2ccccc21	none (no result: Hsp70 act, MT stabilize HCS, TLR9-MyD88 inh, TLR4 MyD88 comp, bCat nuc transl)
COc1ccc(C2CC(c3cccs3)=Nc3ccccc3S2)cc1 (stereo unspecified)	MT stabilize HCS 21
N#CC1=C(SCC(=O)Nc2nccs2)NC(=O)CC1c1ccccc1 (stereo unspecified)	MT stabilize HCS 40 (no result: bCat nuc transl)
N#C/C(=C\c1cccn1-c1ccccc1)C(=O)NC1CCCCC1	MT stabilize HCS 30
C[C@H](NC(=O)C1CC(=O)N(c2ccc3c(c2)OCCO3)C1)C(=O)N1CCCCC1 (stereo partly specified)	none (no result: Hsp70 act, MT stabilize HCS, TLR4 MyD88 comp, bCat nuc transl)
Cc1ccc(-n2sc3ccccc3c2=O)cc1	none
COC(=O)C1C(=O)C=C(Nc2ccc(F)cc2)CC1c1ccc(OC)cc1 (stereo unspecified)	none
CCc1ccc(N/C(N)=N/c2nc(CSc3ccccn3)cc(=O)[nH]2)cc1	MT stabilize HCS 17 (no result: TLR9-MyD88 inh)
N=C1C(c2nc3ccccc3c(=O)[nH]2)=C(O)CN1c1ccccc1	MT stabilize HCS 42 (no result: TLR9-MyD88 inh, NOD2 RIPK2 PPI, bCat nuc transl)
O=C(Nc1ccc(Oc2cccc(C(F)(F)F)c2)nc1)c1cccs1	none (no result: Hsp70 act, MT stabilize HCS, TLR4 MyD88 comp)
Cn1c(=O)c2c(nc(CN3CCCCC3)n2CCc2ccccc2)n(C)c1=O	none
CCCC1=Nc2cc(C(=O)NCCCOCC)ccc2Sc2ccccc21	bCat nuc transl 105
COC(=O)C1=C(N)Oc2cc(N(C)C)ccc2C1c1ccccc1OC (stereo unspecified)	MT stabilize HCS 27
